Results taken from paper PMC2841041 (Developmental cell, 2010).
Peptide text beside a SMILES is read from it. * marks the point of attachment. Cbz = O=C(OCc1ccccc1)*; CH2F = FC*

Assays:
[1] = tested on: HeLa cells expressing CTFβ-GFP; assay: Processing of CTFβ-GFP; type: cell-based; conditions: immunoblot, antibody to GFP; for CTFα and C31 from CTFβ-GFP: DAPT-treated cells
In short: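 CTFβ-GFP (wild-type, D664A or F689A/F690A/E691A) expressed in HeLa cells, or in mock- or μ4-siRNA-depleted cells. Same handling: lipofection, 8–16 h, then 16 h ± 250 nM DAPT, 100 μM E-64 and/or 200 μM Z-VAD-FMK, anti-GFP immunoblot; mean ± SD, n=3. Aβ: 4 h [35S]Met-Cys labelling at 37°C, medium immunoprecipitated with 6E10, Tricine 10–20% gels, fluorography; mean ± SD, n=4.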

[2] = tested on: HeLa cells expressing APP-CFP; assay: Immunoblot of APP-CFP fragments; type: cell-based; conditions: for C31 fragment levels/formation: DAPT-treated cells
In short: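 HeLa cells transfected (Lipofectamine 2000, 1 h, 37°C, no FBS) with C-terminally CFP-tagged APP (wild-type, D664A or F689A/F690A/E691A), or μ4-siRNA-depleted twice and then APP-CFP-transfected. Analysed 8–16 h post-transfection after 16 h ± 250 nM DAPT, 100 μM E-64 and/or 200 μM Z-VAD-FMK. Pellet/supernatant fractionation in some runs. SDS-PAGE, anti-GFP immunoblot. Fragment levels given as mean ± SD of three experiments.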

HeLa cells = assay: Pulse-chase / immunoblot analysis of APP processing and CTF levels; type: cell-based; conditions: 250 nM DAPT; decrease elicited by FFE mutation or μ4 depletion
[3] = tested on: APP distribution in HeLa cells; assay: Immunofluorescence microscopy, intracellular distribution of APP; type: cell-based
μ4 subunit of AP-4 = assay: Yeast two-hybrid; type: binding, human; conditions: His-deficient plates, 30°C
mutant μ4 = assay: Yeast two-hybrid; type: binding, human
In short: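 Yeast co-transformed with Gal4ad fused to wild-type or point-mutant human μ4 (mutations introduced by site-directed mutagenesis) and Gal4bd fused to the APP tail (human APP695 template). Cells spotted on His-deficient and His-containing plates and incubated at 30°C; growth on −His scored as interaction. Controls: Gal4bd-mouse p53 with Gal4ad-SV40 large T antigen.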

[4] = tested on: ε, β4 and σ4 subunits of AP-4; assay: Y2H of APP tail with other AP-4 subunits; type: binding
[5] = molecular target: T1, recombinant μ4 C-terminal domain (Homo sapiens, UniProt O00189, C235S/C431S); assay: Isothermal titration calorimetry; type: binding; conditions: purified components, synthetic peptide
T1 sequence (O00189 160-453 C235S/C431S): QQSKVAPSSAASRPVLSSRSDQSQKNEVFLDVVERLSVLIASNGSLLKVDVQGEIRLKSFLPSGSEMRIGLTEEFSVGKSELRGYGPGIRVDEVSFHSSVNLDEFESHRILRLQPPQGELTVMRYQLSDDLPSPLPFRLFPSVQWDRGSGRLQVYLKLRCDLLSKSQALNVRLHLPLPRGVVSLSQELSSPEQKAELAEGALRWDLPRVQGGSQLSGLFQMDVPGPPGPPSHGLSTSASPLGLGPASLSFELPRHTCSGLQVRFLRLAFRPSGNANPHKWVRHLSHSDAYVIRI

μ1, μ2 and μ3 subunits = assay: Y2H of APP signal with other AP μ subunits; type: binding
[6] = molecular target: T2, recombinant μ4 C-terminal domain (160–453; C235S, C431S) (human, UniProt O00189 160-453, C235S | C431S); assay: ITC
T2 sequence (looked up): T1 sequence (O00189 160-453 C235S/C431S)

In the case of `C[C@H](NC(=O)Cc1cc(F)cc(F)c1)C(=O)N[C@H](C(=O)OC(C)(C)C)c1ccccc1` [DAPT], the “AICDγ formation/levels from CTFβ-GFP” value [1] is reported as “prevented AICDγ formation”, the “CTFα and C31 from CTFβ-GFP” value [1] is reported as “resulted in the appearance of CTFα and C31” and the C31 fragment levels/formation ([2]; immunoblot, antibody to GFP) is reported as “increased the levels of a smaller, soluble fragment”. The “difference in AICDγ-CFP levels / CTF accumulation with DAPT” value ([2]; FFE mutation or μ4 depletion, incubation with DAPT) was “abolished by incubation with DAPT, resulting in the accumulation of equal amounts of CTFs under all conditions”, the AICDγ-CFP formation/levels ([2]; immunoblot, antibody to GFP) was “precluded AICDγ-CFP formation” and the CTFα-CFP levels ([2]; immunoblot, antibody to GFP, DAPT 250 nM) was “increased CTFα-CFP levels”. For the same molecule, the “effect of DAPT on the decrease in steady-state CTFα levels” value (HeLa cells) was “abrogated the decrease in steady-state CTFα levels”.

For `COC(=O)C[C@H](NC(=O)[C@H](C)NC(=O)[C@@H](NC(=O)OCc1ccccc1)C(C)C)C(=O)CF` [Z-VAD-FMK] (Cbz-Val-Ala-Asp(OMe)-CH2F), the “CTFα and C31 from CTFβ-GFP” value [1] was “absence” and the C31 fragment levels/formation ([2]; immunoblot, antibody to GFP) was “prevented”.

`C[C@@H]1C[C@@H]([C@H](O)CC2CC(=O)NC(=O)C2)C(=O)[C@@H](C)C1` [cycloheximide, reference compound] was tested, and the “effect on APP-WT staining” value ([3]; inhibition of protein synthesis, mock- and μ4-depleted cells) was “rapid disappearance of APP-WT staining in both mock- and μ4-depleted cells”.

“APP tail: cytosolic tail of APP fused to Gal4bd” was tested, and the “Y2H interaction with μ4” value (μ4 subunit of AP-4) was “interacted exclusively with the μ4 subunit of AP-4”, the “Y2H binding to μ4 S257A/H256A/F255A” value (mutant μ4; Ser-257 to Ala together with His-256 and Phe-255 to Ala) was “completely abolished binding” and the “Y2H binding to μ4 F255A/R283D” value (mutant μ4; double mutation of Phe-255 and Arg-283) was “completely abrogated”. The “Y2H binding to μ4 S257A” value (mutant μ4; mutation of Ser-257 to Ala) was “no detectable effect”, the “Y2H binding to μ4 H256A, E265A or R283A” value (mutant μ4; single mutation of His-256, Glu-265, Arg-283 to Ala) was “little or no effect on the interaction” and the “Y2H binding to μ4 F255A or R283D” value (mutant μ4; single mutation of Phe-255 to Ala, or Arg-283 to Asp) was “drastically reduced”. For the same molecule, the “Y2H binding to μ4 H256A/E265A/R283A” value (mutant μ4; triple mutation) was “greatly decreased the interaction” and the “Y2H interaction with ε, β4 and σ4” value [4] was “did not bind to the APP tail”.

In the case of “APP-WT: wild-type APP expressed in HeLa cells”, the “localization of APP to endosomes” value ([3]; HeLa cells, normal conditions, n=11) is reported as 74 ± 8%.

In the case of ENPTAKAAEQ, the “binding site number / binding by ITC” value [5] is reported as “but not a substituted ENPTAKAAEQ variant, bound”.

YKFFE was tested, and the “Y2H interaction with μ1, μ2, μ3” value (μ1, μ2 and μ3 subunits) was “does not bind to these μ subunits”.

With YKYLE the “Y2H interaction with μ4” value (μ4 subunit of AP-4) was “indeed bind to μ4”.

With YRFLE the “Y2H interaction with μ4” value (μ4 subunit of AP-4) was “indeed bind to μ4”.

With ENPTYKFFEQ [synthetic ENPTYKFFEQ peptide derived from the APP tail] the “stoichiometry N” value [6] was 1.
